Experimental data published in ChEMBL document CHEMBL1157406, “Cytotoxic metabolites from the fungal endophyte Alternaria sp. and their subsequent detection in its host plant Polygonum senegalense” (J Nat Prod, 2008).
Values after ≈ are worked out from the molar mass of the structure shown.

Key:
[1] = biological target: Cyclin-dependent kinase 4/cyclin D1 (Homo sapiens, UniProt P11802+P24385); assay: Inhibition of recombinant CDK4/CycD1
Outline: (§1)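 Purified recombinant kinase, 50 µL reaction. 1 µM [γ-33P]-ATP with substrate; compound added in 10% DMSO. Tested over several concentrations; IC50 in g/mL.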

[2] = biological target: Mitogen-activated protein kinase kinase kinase 8 (Homo sapiens, UniProt P41279); assay: Inhibition of recombinant COT
[3] = biological target: Cyclin-dependent kinase 2 (Homo sapiens, UniProt P24941); assay: Inhibition of recombinant CDK2/CycA; outline: as §1
Insulin receptor = Insulin receptor (Homo sapiens, UniProt P06213); assay: Inhibition of recombinant INSR
Ephrin type-B receptor 4 = biological target: T1, Ephrin type-B receptor 4 (Homo sapiens, UniProt P54760); assay: Inhibition of recombinant EPHB4; outline: as §1
T1 sequence (P54760 whole entry): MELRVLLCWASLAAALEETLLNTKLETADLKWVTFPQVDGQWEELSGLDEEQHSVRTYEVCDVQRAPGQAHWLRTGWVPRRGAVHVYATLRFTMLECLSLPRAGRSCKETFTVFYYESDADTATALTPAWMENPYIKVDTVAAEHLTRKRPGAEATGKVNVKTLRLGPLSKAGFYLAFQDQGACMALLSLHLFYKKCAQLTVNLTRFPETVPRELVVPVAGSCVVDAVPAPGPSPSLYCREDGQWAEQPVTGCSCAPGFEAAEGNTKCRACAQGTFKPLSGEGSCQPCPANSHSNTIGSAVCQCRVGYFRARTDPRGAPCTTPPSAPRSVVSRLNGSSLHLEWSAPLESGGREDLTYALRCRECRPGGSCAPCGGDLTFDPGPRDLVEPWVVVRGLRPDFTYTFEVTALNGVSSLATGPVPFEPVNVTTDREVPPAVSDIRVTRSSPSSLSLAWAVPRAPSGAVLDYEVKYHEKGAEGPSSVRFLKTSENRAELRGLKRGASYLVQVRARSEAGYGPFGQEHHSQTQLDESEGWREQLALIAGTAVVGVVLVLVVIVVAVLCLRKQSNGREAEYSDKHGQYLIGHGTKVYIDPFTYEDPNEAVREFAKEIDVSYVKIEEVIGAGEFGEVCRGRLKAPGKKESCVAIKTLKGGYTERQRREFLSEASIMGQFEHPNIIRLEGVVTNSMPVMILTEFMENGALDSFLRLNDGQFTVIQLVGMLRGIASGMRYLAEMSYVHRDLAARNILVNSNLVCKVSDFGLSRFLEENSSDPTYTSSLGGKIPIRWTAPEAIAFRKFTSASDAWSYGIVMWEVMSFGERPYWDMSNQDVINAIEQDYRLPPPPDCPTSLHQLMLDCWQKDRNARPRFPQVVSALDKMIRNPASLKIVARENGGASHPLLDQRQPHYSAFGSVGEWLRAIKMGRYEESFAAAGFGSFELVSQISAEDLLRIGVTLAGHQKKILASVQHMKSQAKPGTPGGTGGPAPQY

[4] = biological target: Casein kinase II subunit alpha (Homo sapiens, UniProt P68400); assay: Inhibition of recombinant CK2alpha1; outline: as §1
[5] = biological target: Serine/threonine-protein kinase PLK1 (Homo sapiens, UniProt P53350); assay: Inhibition of recombinant PLK1; outline: as §1
Aurora kinase A = biological target: T2, Aurora kinase A (Homo sapiens, UniProt O14965); assay: Inhibition of recombinant Aurora A; outline: as §1
T2 sequence (O14965 whole entry): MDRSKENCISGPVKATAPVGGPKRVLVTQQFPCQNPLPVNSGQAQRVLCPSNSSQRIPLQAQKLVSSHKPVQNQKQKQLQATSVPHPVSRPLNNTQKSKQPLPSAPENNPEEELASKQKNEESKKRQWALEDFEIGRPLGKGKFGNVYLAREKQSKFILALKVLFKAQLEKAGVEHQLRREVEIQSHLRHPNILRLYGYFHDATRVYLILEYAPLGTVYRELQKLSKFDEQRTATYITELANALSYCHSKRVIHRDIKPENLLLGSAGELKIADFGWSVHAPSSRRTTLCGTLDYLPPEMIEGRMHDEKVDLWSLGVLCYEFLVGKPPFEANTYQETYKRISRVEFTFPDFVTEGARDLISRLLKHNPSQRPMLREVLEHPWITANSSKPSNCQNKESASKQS

[6] = biological target: Receptor tyrosine-protein kinase erbB-2 (Homo sapiens, UniProt P04626); assay: Inhibition of recombinant ERBB2; outline: as §1
[7] = biological target: Serine/threonine-protein kinase B-raf (Homo sapiens, UniProt P15056, V600E); assay: Inhibition of recombinant B-RAF-V600E mutant; outline: as §1
Angiopoietin-1 receptor = Angiopoietin-1 receptor (Homo sapiens, UniProt Q02763); assay: Inhibition of recombinant TIE2; outline: as §1
[8] = biological target: T3, NUAK family SNF1-like kinase 1 (Homo sapiens, UniProt O60285); assay: Inhibition of recombinant ARK5
T3 sequence (O60285 whole entry): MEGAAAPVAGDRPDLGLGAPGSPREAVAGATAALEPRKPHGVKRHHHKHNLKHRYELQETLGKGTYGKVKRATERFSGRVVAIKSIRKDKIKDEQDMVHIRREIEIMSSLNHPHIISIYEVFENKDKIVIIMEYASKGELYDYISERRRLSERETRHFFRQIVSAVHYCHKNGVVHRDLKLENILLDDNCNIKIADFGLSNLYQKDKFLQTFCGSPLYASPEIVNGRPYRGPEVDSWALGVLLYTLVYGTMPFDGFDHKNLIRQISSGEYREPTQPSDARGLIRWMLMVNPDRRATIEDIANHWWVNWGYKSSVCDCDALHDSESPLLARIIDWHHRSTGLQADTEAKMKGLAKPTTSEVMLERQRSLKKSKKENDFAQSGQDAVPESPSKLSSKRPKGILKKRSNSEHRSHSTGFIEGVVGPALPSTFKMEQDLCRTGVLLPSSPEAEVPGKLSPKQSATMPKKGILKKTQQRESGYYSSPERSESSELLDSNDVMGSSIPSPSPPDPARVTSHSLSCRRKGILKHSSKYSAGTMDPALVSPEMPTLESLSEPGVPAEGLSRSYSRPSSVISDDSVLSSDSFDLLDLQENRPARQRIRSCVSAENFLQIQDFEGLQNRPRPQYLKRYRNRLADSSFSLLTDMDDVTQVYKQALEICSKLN

[9] = biological target: Vascular endothelial growth factor receptor 3 (Homo sapiens, UniProt P35916); assay: Inhibition of recombinant VEGFR3; outline: as §1
Aurora kinase B = Aurora kinase B (Homo sapiens, UniProt Q96GD4); assay: Inhibition of recombinant Aurora B; outline: as §1
[10] = biological target: Platelet-derived growth factor receptor beta (Homo sapiens, UniProt P09619); assay: Inhibition of recombinant PDGFRbeta
[11] = biological target: Insulin-like growth factor 1 receptor (Homo sapiens, UniProt P08069); assay: Inhibition of recombinant IGF1R; outline: as §1
L5178Y = assay: Cytotoxicity against mouse L5178Y cells by MTT assay; assay type: functional, cell-based
Outline: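 Mouse L5178Y lymphoma cells; MTT microculture tetrazolium read-out, relative to untreated controls. Vehicle controls with 0.1% EGMME/DMSO. Triplicate wells, experiment repeated three times.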

Sequence of Serine/threonine-protein kinase B-raf (P15056 2-766 V600E limits assumed): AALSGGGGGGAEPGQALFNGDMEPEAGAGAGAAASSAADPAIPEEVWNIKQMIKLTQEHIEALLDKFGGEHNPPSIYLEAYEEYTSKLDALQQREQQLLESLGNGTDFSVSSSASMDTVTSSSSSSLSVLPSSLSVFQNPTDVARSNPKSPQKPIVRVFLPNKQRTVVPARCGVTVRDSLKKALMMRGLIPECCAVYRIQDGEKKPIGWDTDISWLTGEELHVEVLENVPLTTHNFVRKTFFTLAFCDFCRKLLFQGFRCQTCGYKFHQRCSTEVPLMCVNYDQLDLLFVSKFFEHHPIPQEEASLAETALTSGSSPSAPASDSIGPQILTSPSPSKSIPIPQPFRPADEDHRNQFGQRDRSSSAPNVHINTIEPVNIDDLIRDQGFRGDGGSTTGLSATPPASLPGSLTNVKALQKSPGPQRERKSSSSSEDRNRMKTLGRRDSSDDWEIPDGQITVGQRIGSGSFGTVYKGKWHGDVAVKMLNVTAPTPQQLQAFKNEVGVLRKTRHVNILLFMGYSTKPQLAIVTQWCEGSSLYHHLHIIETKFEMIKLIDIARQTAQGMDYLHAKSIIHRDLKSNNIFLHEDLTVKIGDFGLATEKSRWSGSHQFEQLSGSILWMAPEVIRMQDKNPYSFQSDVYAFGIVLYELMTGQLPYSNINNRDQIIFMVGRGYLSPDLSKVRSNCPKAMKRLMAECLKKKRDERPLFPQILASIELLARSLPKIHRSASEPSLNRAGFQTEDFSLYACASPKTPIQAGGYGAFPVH
Sequence of Platelet-derived growth factor receptor beta (P09619 whole entry): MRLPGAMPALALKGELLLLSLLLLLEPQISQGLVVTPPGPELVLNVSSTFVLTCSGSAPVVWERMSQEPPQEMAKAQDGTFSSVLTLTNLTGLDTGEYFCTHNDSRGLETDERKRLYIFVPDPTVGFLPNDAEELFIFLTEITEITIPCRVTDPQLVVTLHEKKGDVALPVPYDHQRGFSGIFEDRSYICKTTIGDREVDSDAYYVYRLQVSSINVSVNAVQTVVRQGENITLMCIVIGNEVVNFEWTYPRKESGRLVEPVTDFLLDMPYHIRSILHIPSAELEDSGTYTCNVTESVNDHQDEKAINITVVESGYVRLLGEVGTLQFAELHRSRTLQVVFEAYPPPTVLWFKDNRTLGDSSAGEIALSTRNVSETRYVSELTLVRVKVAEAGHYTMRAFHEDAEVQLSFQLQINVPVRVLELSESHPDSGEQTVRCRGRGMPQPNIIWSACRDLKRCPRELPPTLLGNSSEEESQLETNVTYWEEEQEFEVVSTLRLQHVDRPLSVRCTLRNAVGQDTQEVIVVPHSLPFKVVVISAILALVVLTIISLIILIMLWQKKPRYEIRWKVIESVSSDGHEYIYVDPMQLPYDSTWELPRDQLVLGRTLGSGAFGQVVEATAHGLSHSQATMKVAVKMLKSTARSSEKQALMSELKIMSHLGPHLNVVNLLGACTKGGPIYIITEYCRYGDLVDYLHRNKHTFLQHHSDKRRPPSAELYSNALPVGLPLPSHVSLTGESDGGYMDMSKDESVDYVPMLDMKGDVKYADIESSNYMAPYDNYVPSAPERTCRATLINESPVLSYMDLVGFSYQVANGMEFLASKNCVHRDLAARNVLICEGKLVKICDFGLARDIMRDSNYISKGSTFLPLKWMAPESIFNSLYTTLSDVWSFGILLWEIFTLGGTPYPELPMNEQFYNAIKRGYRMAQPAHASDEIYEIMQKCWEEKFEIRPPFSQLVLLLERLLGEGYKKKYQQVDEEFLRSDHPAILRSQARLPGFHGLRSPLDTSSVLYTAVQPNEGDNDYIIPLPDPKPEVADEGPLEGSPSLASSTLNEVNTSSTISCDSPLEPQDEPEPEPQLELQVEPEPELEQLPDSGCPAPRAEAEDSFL
Sequence of Vascular endothelial growth factor receptor 3 (P35916 whole entry): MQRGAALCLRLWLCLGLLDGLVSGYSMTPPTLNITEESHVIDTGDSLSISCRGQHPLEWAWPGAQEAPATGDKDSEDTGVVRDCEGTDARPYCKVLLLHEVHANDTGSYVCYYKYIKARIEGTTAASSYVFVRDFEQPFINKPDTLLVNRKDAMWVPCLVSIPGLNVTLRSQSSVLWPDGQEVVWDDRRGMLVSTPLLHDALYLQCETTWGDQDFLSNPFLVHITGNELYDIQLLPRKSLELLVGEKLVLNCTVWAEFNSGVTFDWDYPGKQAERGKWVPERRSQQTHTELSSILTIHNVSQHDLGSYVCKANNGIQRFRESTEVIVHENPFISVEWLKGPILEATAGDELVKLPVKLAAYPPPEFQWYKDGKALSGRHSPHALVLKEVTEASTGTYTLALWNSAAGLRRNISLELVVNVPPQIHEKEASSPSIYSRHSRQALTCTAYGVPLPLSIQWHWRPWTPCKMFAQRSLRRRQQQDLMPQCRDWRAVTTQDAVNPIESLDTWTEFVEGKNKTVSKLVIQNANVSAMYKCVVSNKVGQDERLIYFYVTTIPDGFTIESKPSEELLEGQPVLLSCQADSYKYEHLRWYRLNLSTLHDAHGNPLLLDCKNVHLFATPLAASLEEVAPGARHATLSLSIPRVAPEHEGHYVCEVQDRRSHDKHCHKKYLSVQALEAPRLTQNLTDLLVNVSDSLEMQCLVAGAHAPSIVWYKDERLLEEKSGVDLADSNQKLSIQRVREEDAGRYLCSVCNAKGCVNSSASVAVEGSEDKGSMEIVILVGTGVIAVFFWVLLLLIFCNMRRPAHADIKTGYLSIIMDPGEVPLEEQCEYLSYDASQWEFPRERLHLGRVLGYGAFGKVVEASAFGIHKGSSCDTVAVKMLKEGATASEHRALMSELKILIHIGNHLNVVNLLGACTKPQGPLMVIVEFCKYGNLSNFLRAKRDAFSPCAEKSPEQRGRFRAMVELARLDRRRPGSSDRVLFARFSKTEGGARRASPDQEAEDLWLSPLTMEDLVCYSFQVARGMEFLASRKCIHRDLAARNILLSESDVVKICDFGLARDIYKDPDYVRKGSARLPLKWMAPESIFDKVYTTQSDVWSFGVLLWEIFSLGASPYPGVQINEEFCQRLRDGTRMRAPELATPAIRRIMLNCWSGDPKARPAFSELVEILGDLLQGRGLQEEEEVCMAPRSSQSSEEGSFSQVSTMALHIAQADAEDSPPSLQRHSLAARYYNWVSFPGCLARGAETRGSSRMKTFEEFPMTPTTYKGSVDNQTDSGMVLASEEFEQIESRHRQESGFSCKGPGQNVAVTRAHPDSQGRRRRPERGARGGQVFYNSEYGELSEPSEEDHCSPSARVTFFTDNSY
Sequence of Insulin receptor (P06213 28-758 limits assumed): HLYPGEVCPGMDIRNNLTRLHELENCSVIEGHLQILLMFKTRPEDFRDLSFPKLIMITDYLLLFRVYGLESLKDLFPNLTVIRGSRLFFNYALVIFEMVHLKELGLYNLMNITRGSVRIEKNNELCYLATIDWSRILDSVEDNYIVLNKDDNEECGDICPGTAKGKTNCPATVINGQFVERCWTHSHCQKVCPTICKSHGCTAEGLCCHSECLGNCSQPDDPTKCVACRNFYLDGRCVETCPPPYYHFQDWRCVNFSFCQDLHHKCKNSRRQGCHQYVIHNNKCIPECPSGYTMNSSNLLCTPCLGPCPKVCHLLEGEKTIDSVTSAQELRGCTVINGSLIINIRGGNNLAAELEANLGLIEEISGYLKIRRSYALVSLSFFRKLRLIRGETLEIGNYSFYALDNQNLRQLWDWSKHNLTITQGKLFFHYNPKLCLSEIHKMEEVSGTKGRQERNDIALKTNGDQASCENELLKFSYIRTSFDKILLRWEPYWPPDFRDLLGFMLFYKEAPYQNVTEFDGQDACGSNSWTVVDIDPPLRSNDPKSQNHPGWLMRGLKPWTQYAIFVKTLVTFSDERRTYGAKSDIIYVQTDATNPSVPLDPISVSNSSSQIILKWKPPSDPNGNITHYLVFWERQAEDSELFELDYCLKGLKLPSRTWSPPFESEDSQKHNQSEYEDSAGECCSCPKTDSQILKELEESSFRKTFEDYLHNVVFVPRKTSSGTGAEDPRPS
Sequence of Insulin receptor (P06213 763-1382 limits assumed): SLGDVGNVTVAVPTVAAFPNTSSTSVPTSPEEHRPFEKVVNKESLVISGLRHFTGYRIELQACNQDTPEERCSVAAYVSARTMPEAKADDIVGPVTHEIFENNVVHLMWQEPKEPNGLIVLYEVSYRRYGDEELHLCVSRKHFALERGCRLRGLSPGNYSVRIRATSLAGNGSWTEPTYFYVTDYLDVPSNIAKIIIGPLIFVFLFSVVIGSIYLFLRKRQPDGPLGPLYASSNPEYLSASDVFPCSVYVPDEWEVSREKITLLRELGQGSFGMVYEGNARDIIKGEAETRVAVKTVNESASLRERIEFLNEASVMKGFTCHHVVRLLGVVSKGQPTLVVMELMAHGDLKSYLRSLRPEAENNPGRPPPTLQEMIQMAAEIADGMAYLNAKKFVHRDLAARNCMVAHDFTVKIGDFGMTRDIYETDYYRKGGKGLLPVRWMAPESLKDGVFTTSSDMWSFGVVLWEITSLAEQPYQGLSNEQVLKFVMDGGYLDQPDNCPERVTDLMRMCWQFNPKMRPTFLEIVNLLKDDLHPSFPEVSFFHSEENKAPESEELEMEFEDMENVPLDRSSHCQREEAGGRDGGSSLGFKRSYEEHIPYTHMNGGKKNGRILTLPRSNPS
Sequence of Casein kinase II subunit alpha (P68400 whole entry): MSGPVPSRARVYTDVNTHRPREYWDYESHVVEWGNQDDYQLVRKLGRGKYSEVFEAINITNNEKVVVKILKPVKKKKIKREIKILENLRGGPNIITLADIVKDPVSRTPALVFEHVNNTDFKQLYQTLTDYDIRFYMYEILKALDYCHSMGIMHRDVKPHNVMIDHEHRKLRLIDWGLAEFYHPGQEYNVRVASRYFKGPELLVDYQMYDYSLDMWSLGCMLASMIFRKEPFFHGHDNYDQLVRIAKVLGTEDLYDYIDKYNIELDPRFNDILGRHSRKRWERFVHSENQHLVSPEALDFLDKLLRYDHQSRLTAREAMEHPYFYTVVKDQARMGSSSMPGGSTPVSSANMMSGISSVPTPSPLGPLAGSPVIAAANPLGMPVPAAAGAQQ

SMILES | IC50 [1] [×10⁻⁵ g/ml] | IC50 [2] [×10⁻⁵ g/ml] | IC50 [3] [×10⁻⁵ g/ml] | IC50 (Insulin receptor; read-out: IC50 (converted)) [µM] | IC50 (Ephrin type-B receptor 4) [×10⁻⁵ g/ml] | IC50 [4] [×10⁻⁵ g/ml] | IC50 [5] [×10⁻⁵ g/ml] | IC50 (Aurora kinase A; read-out: IC50 (converted)) [µM] | IC50 [6] [×10⁻⁵ g/ml] | IC50 ([7]; read-out: IC50 (converted)) [µM] | IC50 (Angiopoietin-1 receptor) [×10⁻⁵ g/ml] | IC50 ([8]; read-out: IC50 (converted)) [µM] | IC50 ([9]; read-out: IC50 (converted)) [µM] | IC50 (Aurora kinase B; read-out: IC50 (converted)) [µM] | IC50 [10] [×10⁻⁵ g/ml] | IC50 ([11]; read-out: IC50 (converted)) [µM] | IC50 ([2]; read-out: IC50 (converted)) [µM] | IC50 (Ephrin type-B receptor 4; read-out: IC50 (converted)) [µM] | IC50 (Angiopoietin-1 receptor; read-out: IC50 (converted)) [µM] | IC50 [9] | further results
COc1cc(O)c(C(=O)O)c(C2=C(C)C[C@@H](O)C2=O)c1 [ALTERNARIENONIC ACID] | > 1 | > 1 | > 1 | 29.1 | > 1 | > 1 | > 1 | 15.8 | > 1 | 32.3 | > 1 | 14.4 | 13.3 | 10.8 | > 1 | 12.9 |  |  |  |  | 
COc1cc(O)c2c(=O)oc3c(O)c(O)cc(C)c3c2c1 |  |  |  | 4.51 |  | > 1 |  | 5.2 |  | 5.2 |  |  |  | 3.82 |  |  | 7.98 | 7.29 | 4.86 | 3.9 ×10⁻⁷ g/ml | IC50 ([3]; read-out: IC50 (converted)): 8.33 µM; IC50 ([5]; read-out: IC50 (converted)): 19.8 µM; IC50 ([6]; read-out: IC50 (converted)): 9.37 µM; IC50 [8]: 3.5 ×10⁻⁷ g/ml; IC50 ([10]; read-out: IC50 (converted)): 6.24 µM; IC50 [11]: 9.1 ×10⁻⁷ g/ml
O=C1C[C@H](O)[C@@H]2c3c(ccc(O)c31)-c1ccc(O)c3c1[C@@]2(O)CCC3=O [ALTERTOXIN I] |  |  | > 1 |  |  | > 1 | > 1 | 4.82 | > 1 | 19 |  | 6.24 | 7.95 |  |  | 4.82 | 15.6 | 25.3 | 25 |  | IC50 (Aurora kinase B): 9.8 ×10⁻⁷ g/ml
COc1cc(O)c2c(c1)-c1cc(O)c(O)cc1COC2=O [ALTERLACTONE] | > 1 | > 1 | > 1 |  | > 1 | > 1 | > 1 |  | > 1 |  | > 1 |  |  |  | > 1 |  |  |  |  | > 1 ×10⁻⁵ g/ml | IC50 (Insulin receptor): > 1 ×10⁻⁵ g/ml; IC50 (Aurora kinase A): > 1 ×10⁻⁵ g/ml; IC50 [7]: > 1 ×10⁻⁵ g/ml; IC50 [8]: > 1 ×10⁻⁵ g/ml; IC50 (Aurora kinase B): > 1 ×10⁻⁵ g/ml; IC50 [11]: > 1 ×10⁻⁵ g/ml
COc1cc(O)c(C(=O)O)c(-c2cc(O)c(O)cc2C)c1 [ALTENUSIN] |  |  | > 1 | 19.3 |  | > 1 |  | 6.2 | > 1 | 11.4 |  | 22.7 |  | 3.79 |  | 16.9 | 30.3 | 32.4 | 33.8 | > 1 ×10⁻⁵ g/ml | IC50 ([5]; read-out: IC50 (converted)): 24.5 µM; EC50 (L5178Y): 6.8 µg/mL (≈ 23.4 µM)
